Data from ChEMBL document CHEMBL1158353, “N1-Alkylated 3,4-dihydropyrimidine-2(1H)-ones: Convenient one-pot selective synthesis and evaluation of their calcium channel blocking activity” (Eur J Med Chem, 2009).

Key:
[1] = Inhibition of calcium channel in pig carotid artery assessed as relaxation of KCl-induced tissue contraction; type: tissue-based, Sus scrofa
In short: (§1)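 Arterial strips equilibrated 90-120 min in PSS at 37 °C, pH 7.4, bubbled with 100% O₂, under ~2 g passive force (near L_0), and repeatedly contracted with 110 mM KCl (equimolar NaCl substitution) until force stabilized. Then precontracted with 110 mM KCl PSS to stable force; cumulative compound addition (1 μM to 30 mM), DMSO vehicle control. Force expressed as percent of initial maximal KCl response at each concentration.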

Sus scrofa = species on record: Sus scrofa; assay: Inhibition of calcium channel in pig carotid artery assessed as relaxation of KCl-induced tissue contraction at 1 uM to 30 mM; type: tissue-based; in short: as §1

IC50 [1] [µM] | SMILES | inhibition (Sus scrofa) [%]
100 | CCCCCN1C(=O)NC(c2ccccc2)C(C(=O)OCC)=C1C (stereo not drawn) | 40
100 | C=CCN1C(=O)NC(c2ccccc2)C(C(=O)OCC)=C1C (stereo not drawn) | 40
100 | CCOC(=O)C1=C(C)N(CC)C(=O)NC1c1ccccc1 (stereo not drawn) | 40
100 | CCCCN1C(=O)NC(c2ccccc2)C(C(=O)OCC)=C1C (stereo not drawn) | 40
100 | CCCN1C(=O)NC(c2ccccc2)C(C(=O)OCC)=C1C (stereo not drawn) | 40
100 | CCCCCCCCCCN1C(=O)NC(c2ccccc2)C(C(=O)OCC)=C1C (stereo not drawn) | 40

SMILES | IC50 [1] [µM] | inhibition (Sus scrofa) [%]
COC(=O)C1=C(C)NC(C)=C(C(=O)OC)C1c1ccccc1[N+](=O)[O-] [NIFEDIPINE] | 10 | –
